Screening results: PubChem BioAssay, The Scripps Research Institute Molecular Screening Center
OX1R antag-1 = antagonists of human orexin 1 receptor (OX1R). 330,000 compounds, 1.8% hits. OX1R-expressing cells, FRET antagonist read-out. AID 485270, 2010. Orexin/Hypocretin receptor type 1 (Homo sapiens), O43613. inhibition, % at 6.6 µM; in the data active = inhibition mostly above about 38%, no sharp cut-off; inactive = mostly below about 40%;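 also: 0% = agonist challenge alone and 100% = reference antagonist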
CHO parental Ca = ATP-evoked calcium signal inhibitors, parental CHO, primary screen, counter-screen for OX1R antagonist project, cell-based, fluorescence, Fluo-8 calcium dye | parental CHO-K1, ATP-induced calcium, Fluo-8 fluorescence | inhibition, % at 5.6 µM | 330,000 compounds, 0.63% hits | AID 463079, 2010;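 active = inhibition above that plate's mean sample inhibition plus 3 SD, cut at about 26% in these data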;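 also: 0% = ATP-challenged DMSO wells and 100% = DMSO wells without ATP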
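Test system: untransfected parental CHO cell line; also added: ATP stimulus; dosing: 5.6 µM, single dose; signal: calcium-sensitive Fluo-8 fluorescence; measure: percent inhibition of ATP-evoked calcium rise, normalized to controls; benchmarks: low control ATP plus DMSO, high control DMSO only; replication: one well per compound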
GPR7 antagonist = GPR7 receptor antagonists, primary screen, cell-based, fluorescence, single concentration | Neuropeptides B/W receptor type 1 (Homo sapiens), P48145 | GPR7-expressing cells, fluorescence antagonist assay | inhibition, % at 4.4 µM | 290,000 compounds, 1.1% hits | AID 1861, 2009; in the data active = inhibition above about 16%, passing the limit was not always enough;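 also: cells stimulated with the agonist NPW; 0% = agonist with vehicle and 100% = vehicle without agonist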
Target sequence (P48145 whole entry, looked up): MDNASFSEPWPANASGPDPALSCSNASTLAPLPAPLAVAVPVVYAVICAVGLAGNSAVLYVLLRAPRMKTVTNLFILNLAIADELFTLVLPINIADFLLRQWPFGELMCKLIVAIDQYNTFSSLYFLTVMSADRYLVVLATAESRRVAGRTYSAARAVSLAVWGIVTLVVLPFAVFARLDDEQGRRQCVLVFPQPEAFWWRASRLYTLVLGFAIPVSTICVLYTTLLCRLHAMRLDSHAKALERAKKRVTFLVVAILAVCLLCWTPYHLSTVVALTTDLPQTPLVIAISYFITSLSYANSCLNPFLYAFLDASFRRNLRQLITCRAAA
TAAR1 antag = human TAAR1 antagonists, primary screen, Fluo-8 calcium fluorescence, CHO RD-HGA16 cells | Trace amine-associated receptor 1 (Homo sapiens), Q96RJ0 | antagonist | inhibition, % at 3 µM | 360,000 compounds, 1.5% hits | AID 624466, 2012;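 active = inhibition above a per-plate cutoff, the mean inhibition of test compounds on that plate plus 3 SD, cut at about 49% in these data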;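 also: 0% = DMSO plus EC80 beta-PEA response and 100% = DMSO alone without agonist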
Target sequence (Q96RJ0 whole entry, looked up): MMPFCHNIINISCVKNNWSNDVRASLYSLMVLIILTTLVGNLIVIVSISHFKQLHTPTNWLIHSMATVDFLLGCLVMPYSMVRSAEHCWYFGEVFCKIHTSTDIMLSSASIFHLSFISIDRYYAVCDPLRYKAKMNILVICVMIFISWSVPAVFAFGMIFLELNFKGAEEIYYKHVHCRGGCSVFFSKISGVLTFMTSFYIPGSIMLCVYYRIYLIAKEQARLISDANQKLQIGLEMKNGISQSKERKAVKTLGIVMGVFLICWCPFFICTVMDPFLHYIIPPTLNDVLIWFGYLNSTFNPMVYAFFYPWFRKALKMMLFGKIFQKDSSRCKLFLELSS
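Test system – hTAAR1-expressing CHO RD-HGA16 cells, Gα16-coupled · Reagent – β-PEA at EC80 concentration, post-compound challenge · Compound dosing – 3 µM, single point · Timing – 140 s kinetic read after compound, 140 s after agonist · Detection – Fluo-8 intracellular calcium dye fluorescence, real-time kinetic reads · Control set – DMSO and EC80 PEA controls · Repeats – n of 1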
OX1R antag-2 = OX1R (HCRTR1) antagonists, primary screen, fluorescence, CHO/OX1R cells, Fluo-8 calcium, orexin A. Orexin/Hypocretin receptor type 1 (Homo sapiens), O43613. Fluo-8 calcium fluorescence. inhibition, % at 5 µM. 330,000 compounds, 0.43% hits. AID 434989, 2010;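 active = inhibition above its plate's threshold, mean inhibition of all tested compounds on the plate plus 3 SD, cut at about 37% in these data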;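 also: 0% = orexin A challenge wells and 100% = SB-334867-A antagonist wells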
TAAR1 agonist = human TAAR1 agonists, primary screen, Fluo-8 calcium fluorescence, CHO RD-HGA16 cells. Trace amine-associated receptor 1 (Homo sapiens), Q96RJ0. vehicle wells 0%, saturating PEA agonist 100%. activation, % at 3 µM. 360,000 compounds, 0.99% hits. AID 624467, 2012;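 active = activation above the mean activation of all test compounds in the run plus 3 SD, cut at about 38% in these data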
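Benchmarks: low control DMSO, high control PEA (EC100); System: CHO RD-HGA16 cells carrying human TAAR1 plus Gα16; Detection: Fluo-8 fluorescence, 5 s baseline then 140 s kinetic read; Schedule: 17-24 h plating, Fluo-8 75 min 37 °C, 30 min RT; Read-out basis: % activation from peak over basal fluorescence ratio, DMSO-to-PEA scaled.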
Numbers without * were called inactive; · = not tested or not shown; ! = not confirmed by another sample. The list is not random: actives were taken first. Their share in the collection is about 4.6%.

SMILES | OX1R antag-1 | CHO parental Ca | GPR7 antagonist | TAAR1 antag | OX1R antag-2 | TAAR1 agonist
CC(=O)c1c(C)[nH]c(C(=O)COC(=O)C2(C)CC2(Cl)Cl)c1C (centres undefined) | 6 | -6 | · | 56* | 16 | 17
COc1ccc(N2CCN(C(=O)c3cccc(NS(=O)(=O)c4cccc(F)c4)c3)CC2)cc1 | · | · | -3 | -29 | · | 1
Nc1c(C(=O)Nn2cnnc2)cc([N+](=O)[O-])cc1[N+](=O)[O-] | 64 | -7 | 2 | · | 3 | ·
COc1ccccc1N1CCN(C(=O)c2cccc(S(=O)(=O)Nc3ccccc3F)c2)CC1 | 1 | -13 | · | 54* | 7 | 18
NC(C(=O)O)C1ON=C(Cl)C1O (centres undefined) | · | · | · | 7 | · | 0
Cc1ccc(S(=O)(=O)c2ccc([N+](=O)[O-])o2)cc1 | · | · | · | -4 | · | -1
CCCCn1nnnc1C(c1ccccc1)N1CCc2ccccc2C1 (centres undefined) | · | · | · | 11 | · | -2
Cc1ccc2nc(N/N=C/c3ccccc3F)nc(-c3ccccc3)c2c1 | 51* | -22 | -4 | 13 | -22 | 3
Cc1onc(-c2c(F)cccc2Cl)c1-c1ncc(-c2ccc(Cl)cc2)o1 | · | · | · | 1 | · | 2
O=C(c1ccco1)N1CCN(c2ncnc3c2oc2ccccc23)CC1 | 74* | -14 | -3 | 10 | 0 | 14
N=c1c2c(ncn1Cc1ccco1)Oc1ccc3ccccc3c1C2c1ccccc1 (centres undefined) | 24 | -14 | -7 | -28 | -31 | -3
C/C(N)=C(/C#N)C(=O)CSc1nnc(SCc2ccc(Cl)cc2)s1 | 70 | 25 | -3 | 52*! | 9 | 4
CN(C)C(=O)c1ccc(Cc2cn(C)c3ccccc23)nc1 | · | · | · | -11 | · | 2
CN1CCN(C2Cc3ccccc3Sc3cc(C(F)(F)F)ccc32)CC1 (centres undefined) | 2 | 2 | · | 30 | -5 | 51*
CCOc1ccccc1NC(=O)CCSc1nc2n[nH]c(C)c2c(=N)n1-c1ccccc1Cl | 53* | -25 | -4 | 40 | -21 | 7
Cc1c(NC(=O)c2ccc([N+](=O)[O-])o2)cccc1-c1nc2ncccc2o1 | 63* | -15 | 10 | 13 | -3 | 2
COc1cccc(OC)c1C(=O)Nc1cc(Cl)ccc1N1CCOCC1 | 53* | -41 | -9 | -19 | -6 | 13
C[n+]1c(/C=C/c2ccc(O)cc2)ccc2ccccc21 | 73* | -2 | -5 | -3 | -9 | 0
C=CC[C@@H](CC(=O)N(CCO)Cc1ccccc1)C(=O)N[C@H](COC(=O)[C@@H](CC=C)Cc1ccc(F)cc1)Cc1c[nH]c2ccccc12 | -1 | 12 | · | 59* | 44 | 14
O=C(Nc1ccc(-c2nc3ccccc3o2)c(O)c1)c1cc(-n2cnnc2)ccc1Cl | 17 | 32* | -5 | 29 | 11 | 10
O=C(CSc1nnc2n1CCCN2)c1ccc([N+](=O)[O-])cc1 | 51* | -21 | -1 | -12 | -15 | 1
COc1ccc(-c2cc(C(=O)N3CCN(c4ncccn4)CC3)c3ccccc3n2)cc1OC | 6 | -13 | · | 57* | -18 | 13
CCN(CC)S(=O)(=O)c1ccc(C(=O)Nc2ccc(Cc3ccncc3)cc2)cc1 | 39* | 85* | 21 | 56* | 82* | 21
O=C(O)c1ccc(S(=O)(=O)NC2CCCCCC2)cc1 | 1 | -7 | 7 | -5 | -5 | 0
O=C(Nc1ccccc1O)c1ccccc1O | 13 | 37* | -2 | 0 | 9 | 10
SMILES | OX1R antag-1 | CHO parental Ca | GPR7 antagonist | TAAR1 antag | OX1R antag-2 | TAAR1 agonist
COC(=O)c1cccc(NC(=O)CCSc2ccc(Cl)cc2)c1C | 13 | 28 | -1 | 91* | 2 | 77*
CCCNC(=O)Nc1nc2ccccc2s1 | 7 | -2 | -7 | -4 | -17 | 1
O=C(CN1C(=O)NC2(CCCC2)C1=O)OCCOc1ccccc1Cl | 22 | -13 | · | -14 | -16 | 0
CS(=O)(=O)NNC(=O)C1Cc2c(ccc3ccccc23)O1 (centres undefined) | 13 | -1 | -10 | -18 | -8 | 1
NS(=O)(=O)c1ccc(N/N=C/c2ccc(O)cc2O)c([N+](=O)[O-])c1 | 20 | 1 | 1 | 10 | 4 | 3
CC(C(=O)Nc1ccccc1F)N1CCN(S(=O)(=O)c2ccc(C(F)(F)F)cc2)CC1 (centres undefined) | · | · | · | -13 | · | 4
CC(=O)N1CCN(C2=NC(=O)/C(=C\c3cccs3)S2)CC1 | 41* | -5 | 0 | 9 | 1 | 4
O=C(O)CCC(=O)Nc1ccc(-n2ccc(C(F)(F)F)n2)cc1 | 5 | -14 | -4 | -3 | -5 | 2
O=C1C(Cl)=C(Nc2ccc3cn[nH]c3c2)C(=O)c2ccccc21 | 54* | 64* | 41* | 62* | 59* | -4
O=C(c1ccc([N+](=O)[O-])s1)N1CCN(c2ccccc2)CC1 | 54* | -2 | 7 | 9 | -17 | 3
COc1cc(NC(=S)NC(=O)c2ccccc2F)ccc1NC(=O)c1cccs1 | 13 | -17 | -10 | -13 | -38 | 5
N#Cc1cc([N+](=O)[O-])ccc1NC(=O)COC(=O)C1CCC(=O)N1 (centres undefined) | 42* | -5 | · | 4 | -14 | 0
CCc1ccc(-c2nc(CN3CCC(C(=O)NCCN(CC)c4ccccc4)CC3)c(C)o2)cc1 | 2 | -18 | -6 | -4 | -26 | 25
CC1Cc2ccccc2N1c1ncnc2nc[nH]c12 (centres undefined) | 74* | -14 | -9 | · | 12 | ·
CNC(=O)c1cc(S(=O)(=O)NCc2ccncc2)ccc1OC | 6 | 3 | -12 | -13 | -4 | 1
OC(c1ccccc1)c1nc(/C=C/c2ccccc2)cs1 (centres undefined) | · | · | · | 1 | · | 0
C[C@H](CO)N1C[C@H](C)[C@@H](CN(C)Cc2ccncc2)Oc2c(NS(=O)(=O)c3cccs3)cccc2C1=O | 0 | -1 | · | 11 | -6 | 2
CC(=O)c1cc(N2CCC(C(=O)O)CC2)ccc1[N+](=O)[O-] | 67* | -18 | -19 | 0 | -10 | 9
